Laboratory results taken from PMC11983213 (ACS Omega, 2025).
Converted amounts (≈) assume the structure as drawn.

Columns and labels:
[1] = system: protein tyrosine kinases v-src and pp60src; details: cited from earlier work
[2] = system: SPC-1-A, Bcap37, and HepG2 cancer cells; details: via the mitochondrial apoptotic pathway; cited from earlier work
[3] = system: breast and colon cancer cells; details: cited from earlier work
[4] = system: MDA-MB-231 breast cancer cell line; assay: MTT cytotoxicity assay on MDA-MB-231; assay type: cell-based; details: Homo sapiens, MDA-MB-231, 48 h
Outline: (§1)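 Cells held in RPMI-1640 or DMEM with 2 mM L-glutamine, 1% penicillin/streptomycin and 10% FBS at 37 °C, 5% CO2. Seeded in triplicate at 5000 cells per well, then treated next day with test extract or compound. After 48 h exposure, MTT reagent added for 3 h and signal read at 570 nm. IC50 estimated from the viability data.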

[5] = system: HSF normal cell line; assay: MTT cytotoxicity assay on HSF; assay type: cell-based; details: 48 h
Outline: as §1

[6] = system: HepG2 liver cancer cell line; assay: MTT cytotoxicity assay on HepG2; assay type: cell-based; details: Homo sapiens, HepG2, 48 h
Outline: as §1

[7] = system: MCF-7 breast cancer cell line; assay: MTT cytotoxicity assay on MCF-7; assay type: cell-based; details: Homo sapiens, MCF7, 48 h
Outline: as §1

[8] = system: gastric cancer cells; details: via PI3K/Akt/Snail pathway; cited from earlier work
[9] = system: breast cancer cells; details: cited from earlier work
[10] = system: pancreatic cancer cells; details: by blocking NF-κB activation; cited from earlier work
[11] = system: breast and bone cancers; details: cited from earlier work
[12] = system: breast and skin cancer cells; details: cancer versus normal cells; cited from earlier work

SMILES | IC50 [4] | IC50 [5] | IC50 [6] | IC50 [7] | also measured
O=C1c2ccccc2C(=O)c2cc(O)ccc21 [2-hydroxyanthraquinone] |  |  |  |  | inhibitory activity against protein tyrosine kinases [1]: exhibited inhibitory activity; effect on cell growth [2]: arrested the growth; induction of apoptosis [3]: resulting in apoptosis via inhibiting antiapoptotic pathways
COc1ccc2c(c1O)C(=O)c1ccccc1C2=O [2-methyl alizarin, 1-Hydroxy-2-methoxyanthracene-9,10-dione] | 83 µg/mL (≈ 327 µM) | 67 µg/mL (≈ 264 µM) | 8.88 µg/mL (≈ 34.9 µM) | 52.1 µg/mL (≈ 205 µM) | 
COc1cccc2c1C(=O)c1c(O)c3c(c(O)c1C2=O)C[C@@](O)(C(=O)CO)C[C@@H]3O[C@H]1C[C@H](N)[C@H](O)[C@H](C)O1 [Doxorubicin, reference compound] | 7.05 µg/mL (≈ 13 µM) |  | 2.48 µg/mL (≈ 4.56 µM) | 2.17 µg/mL (≈ 3.99 µM) | 
COc1ccc(-c2cc(=O)c3c(O)cc(O)cc3o2)cc1 [acacetin] |  |  |  |  | effect on invasion, migration and TGF-β1-induced EMT [8]: prevented gastric cancer cells from invasively migrating and developing TGF-β1-induced epithelial-to-mesenchymal transition; induction of cell death [9]: caused RIP1-dependent necroptotic death and prolonged ERK1/2 activation
CC(=O)Oc1ccc2c(c1OC(C)=O)C(=O)c1ccccc1C2=O [alizarin-1,2-diacetate, 1,2-Diacetoxyanthraquinone] | 127 µg/mL (≈ 391 µM) | 142 µg/mL (≈ 437 µM) | ≥ 50 µg/mL | 135 µg/mL (≈ 416 µM) | 
CC(=O)Oc1ccc2c(c1O)C(=O)c1ccccc1C2=O [alizarin-2-acetate, 9,10-Dihydro-1-hydroxy-9,10-dioxoanthracen-2-yl Acetate] | 157 µg/mL | 151 µg/mL | ≥ 50 µg/mL | 120 µg/mL | 
O=C1c2ccccc2C(=O)c2c1ccc(O)c2O [alizarin] | 52.6 µg/mL (≈ 219 µM) | 111 µg/mL (≈ 462 µM) | 99.4 µg/mL (≈ 414 µM) | 66.9 µg/mL (≈ 279 µM) | effect on cell growth [10]: prevented pancreatic cancer cells from growing; effect on breast and bone cancers [11]: impaired both breast and bone cancers by inducing cell cycle arrest in the S phase and inhibiting ERK phosphorylation
O=C1c2ccccc2C(=O)c2c(O)c(O)cc(O)c21 [purpurin] | 244 µg/mL (≈ 954 µM) | 201 µg/mL (≈ 783 µM) | 179 µg/mL (≈ 700 µM) | 148 µg/mL (≈ 577 µM) | 
O=C1c2ccccc2C(=O)c2c(O)cc(O)cc21 [xanthopurpurin] |  |  |  |  | selective toxicity [12]: high selective toxicity toward breast and skin cancer cells at lower concentrations without inducing toxicity toward normal cells
